Bim-Mcl-1: inhibitors of Bim peptide binding to Mcl-1, primary screen, biochemical, bead-based flow cytometry, multiplex; Induced myeloid leukemia cell differentiation protein Mcl-1 (Homo sapiens), Q07820; 0.1% of 190,000 active; AID 1009, 2008; Bim peptide-Mcl-1 binding; inhibition, % at 10 µM; in the data active means inhibition above about 40%
Target sequence (Q07820 whole entry, looked up): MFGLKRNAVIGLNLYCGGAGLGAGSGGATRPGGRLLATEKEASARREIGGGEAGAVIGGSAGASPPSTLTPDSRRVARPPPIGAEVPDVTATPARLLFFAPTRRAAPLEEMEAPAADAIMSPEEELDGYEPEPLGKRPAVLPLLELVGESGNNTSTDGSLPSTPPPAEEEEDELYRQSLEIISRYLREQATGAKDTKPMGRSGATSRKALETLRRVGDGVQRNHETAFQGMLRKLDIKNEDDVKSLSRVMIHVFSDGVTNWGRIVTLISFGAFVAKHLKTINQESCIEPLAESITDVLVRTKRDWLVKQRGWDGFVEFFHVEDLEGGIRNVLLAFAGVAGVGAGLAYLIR
Mcl1-Noxa inh: Mcl-1/Noxa binding inhibitors, primary screen, biochemical, TR-FRET, 1536-well; Induced myeloid leukemia cell differentiation protein Mcl-1 (Homo sapiens), Q07820; TR-FRET Mcl-1/Noxa peptide binding, 2 h; inhibition, % at 21.7 µM; 1.5% of 220,000 active;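 active means compounds that cut the protein-peptide binding signal by more than 50% relative to plate controls in a single-dose test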;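 further: His-tagged Mcl-1 with rhodamine Noxa BH3 peptide and terbium anti-His antibody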
RBBP9 inh: human RBBP9 inhibitors, primary screen, biochemical, fluorescence polarization, FP-Rh probe, HTS; Serine hydrolase RBBP9 (Homo sapiens), O75884; recombinant RBBP9; inhibition, % at 7.94 µM; 0.2% of 220,000 active;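 active means inhibition above the campaign mean of all tested compounds plus 3 SD, cut at about 14% in these data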
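Material: RBBP9 protein. Amount: RBBP9 at 2.5 µM in dispensed solution, before mixing. Schedule: 30 min then 45 min, 25 °C. Medium: Tris buffer pH 8.0, NaCl, Pluronic. Measured by: fluorescence polarization. Measure: percent inhibition from mP, scaled between DMSO and no-protein wells. Replication: one well per compound.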
Mcl1 Bid PPI: Mcl-1/Bid binding inhibitors, primary screen, biochemical, TR-FRET, 1536-well; inhibition, % at 21.7 µM; AID 1021, 2008; TR-FRET Mcl-1/Bid-Dy647 peptide binding; Induced myeloid leukemia cell differentiation protein Mcl-1 (Homo sapiens), Q07820; 0.97% of 220,000 active;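 active means compounds that cut the binding signal by more than half at the single screening dose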;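 further: His-tagged Mcl-1 with europium anti-His antibody binding Bid BH3 peptide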
MCL1-BIM inh: inhibitors of MCL1 binding to BIM-BH3, primary screen, biochemical, fluorescence polarization. GST-MCL1 / FITC-Bim-BH3 fluorescence polarization. 0.68% of 320,000 active. Induced myeloid leukemia cell differentiation protein Mcl-1 (Homo sapiens), Q07820. inhibition, % at 10.9 µM;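 active means inhibition above the mean inhibition of all tested compounds plus 3 SD, set per campaign, cut at about 40% in these data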;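 further: higher means more loss of mP so more displacement of Bim peptide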
EBV gp42 block: Epstein-Barr virus gp42 inhibitors, primary screen, biochemical, uHTS, fluorescence polarization; AID 1085, 2008; Fluorescence polarization binding assay, mP read-out; Glycoprotein 42 (Epstein-Barr virus (strain AG876)), Q1HVG2; inhibition, % (tested at 21.74 µM); 0.42% of 220,000 active; in the data active means inhibition above about 50%
A number is an active result. In the library only some 2.2% were active in any assay of this set; here they are far more common.

FC(F)(F)c1cccc(CN2CCCCCC2)c1 was read as Bim-Mcl-1 inactive, Mcl1-Noxa inh inactive, RBBP9 inh inactive, Mcl1 Bid PPI 52, MCL1-BIM inh inactive and EBV gp42 block inactive.
For COc1ccc(CN2C(=O)/C(=C/c3ccc(-c4ccc(Cl)c(C(=O)O)c4)o3)SC2=S)cc1 the results were Bim-Mcl-1 inactive, Mcl1-Noxa inh 92, RBBP9 inh inactive, Mcl1 Bid PPI 99 and EBV gp42 block inactive.
COc1ccc(N/C(=C(/C(Cl)=C(Cl)Cl)[N+](=O)[O-])n2nnc3ccccc32)cc1 was read as Bim-Mcl-1 inactive, Mcl1-Noxa inh inactive, RBBP9 inh inactive, Mcl1 Bid PPI 91, MCL1-BIM inh 41 and EBV gp42 block inactive.
`COc1ccc(NS(=O)(=O)c2ccc(-n3nnc4ccccc43)c([N+](=O)[O-])c2)cc1` gave Bim-Mcl-1 inactive, Mcl1-Noxa inh inactive, RBBP9 inh inactive, Mcl1 Bid PPI inactive, MCL1-BIM inh inactive and EBV gp42 block inactive.
O=C(c1cc(N2C(=O)C3C4CCC(C4)C3C2=O)ccc1Cl)N1CCN(c2ccccc2F)CC1 (configuration not stated) was read as Bim-Mcl-1 inactive, Mcl1-Noxa inh inactive, RBBP9 inh inactive, Mcl1 Bid PPI inactive, MCL1-BIM inh inactive and EBV gp42 block inactive.
For Cc1ccc(-c2nnc(N3CCCCC3)c3ccccc23)cc1 the results were Mcl1-Noxa inh inactive, RBBP9 inh inactive, Mcl1 Bid PPI inactive, MCL1-BIM inh inactive and EBV gp42 block inactive.
`CCOC(=O)C1=C(C)N(C)C(=O)NC1c1cc2c(cc1[N+](=O)[O-])OCO2` (configuration not stated) gave Bim-Mcl-1 inactive, Mcl1-Noxa inh 51, RBBP9 inh inactive, Mcl1 Bid PPI inactive, MCL1-BIM inh inactive and EBV gp42 block inactive.
For CCOc1ccc(N2C(=O)/C(=C\c3ccc(O)c(OC)c3)S(=O)(=O)C2c2cccc([N+](=O)[O-])c2)cc1 (configuration not stated) the results were Bim-Mcl-1 inactive, Mcl1-Noxa inh 71.5, RBBP9 inh inactive, Mcl1 Bid PPI inactive, MCL1-BIM inh inactive and EBV gp42 block inactive.
COc1cc(/C=N/Nc2nc3ccccc3[nH]2)ccc1O was read as Bim-Mcl-1 inactive, Mcl1-Noxa inh inactive, RBBP9 inh inactive, Mcl1 Bid PPI inactive, MCL1-BIM inh inactive and EBV gp42 block inactive.
Screening Cc1c(N=C2N=C(NC(=O)c3ccc(F)cc3)c3ccccc32)c(=O)n(-c2ccccc2)n1C returned Bim-Mcl-1 inactive, Mcl1-Noxa inh inactive, RBBP9 inh inactive, Mcl1 Bid PPI inactive, MCL1-BIM inh inactive and EBV gp42 block 116.
For CC(=O)N1CCN(C(=O)c2ccco2)CC1 the results were MCL1-BIM inh inactive.
For CCOC(=O)c1nc(Nc2cc(C)cc(C)c2)c2ccccc2n1 the results were Bim-Mcl-1 inactive, Mcl1-Noxa inh inactive, RBBP9 inh inactive, Mcl1 Bid PPI inactive, MCL1-BIM inh inactive and EBV gp42 block inactive.
For CC(C)N(C(=O)C[n+]1ccc(/C=N/O)cc1)C(C)C the results were Bim-Mcl-1 inactive, Mcl1-Noxa inh inactive, RBBP9 inh inactive, Mcl1 Bid PPI inactive, MCL1-BIM inh inactive and EBV gp42 block 77.
`COc1ccccc1/C=C1\SC(=S)N(CCC(=O)Nc2nnc(C)s2)C1=O` gave MCL1-BIM inh inactive.
Screening Cc1ccc(C)c(S(=O)(=O)ON2C(=O)c3ccccc3C2=O)c1 returned Bim-Mcl-1 inactive, Mcl1-Noxa inh 60, RBBP9 inh inactive, Mcl1 Bid PPI inactive, MCL1-BIM inh inactive and EBV gp42 block inactive.
Screening COc1cc(CNCc2ccc(SC)cc2)cc(OC)c1 returned Bim-Mcl-1 inactive, Mcl1-Noxa inh inactive, RBBP9 inh inactive, Mcl1 Bid PPI 50.7, MCL1-BIM inh inactive and EBV gp42 block inactive.
For Cc1cc(N2CCOCC2)nc2ccc(Cl)cc12 the results were MCL1-BIM inh inactive.
